This note sets out measurements from ChEMBL document CHEMBL4428038, “Overcoming chloroquine resistance in malaria: Design, synthesis and structure-activity relationships of novel chemoreversal agents” (Eur J Med Chem, 2016).

The nature of data set [1]: Resistance index, ratio of EC50 for intermediate chloroquine-resistant Plasmodium falciparum 7G8 isolate MRA-154 CRT SVMNT haplotype mutant to EC50 for chloroquine-sensitive Plasmodium falciparum 3D7 isolate MRA-102. The method, boiled down:
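EC50 is the concentration of chemoreversal agent that halves the chloroquine concentration needed to inhibit survival of half the parasites. It was derived from dose-dependent shifts in chloroquine IC50, measured in 7G8 and 3D7. The index is the 7G8 EC50 divided by the 3D7 EC50.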

Data set [2] can be described thus: Resistance index, ratio of chloroquine IC50 for intermediate chloroquine-resistant Plasmodium falciparum 7G8 isolate MRA-154 CRT SVMNT haplotype mutant to chloroquine IC50 for chloroquine-sensitive Plasmodium falciparum 3D7 isolate MRA-102 at 500 nM. The method in brief: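 Chloroquine IC50 was measured with the chemoreversal agent fixed at 500 nM in K1 or 7G8 and in sensitive 3D7 (means, n = 3). The resistance ratio is the chloroquine IC50 in K1 or 7G8 divided by the chloroquine IC50 in 3D7.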

The subject of data set [3] is T1, Chloroquine resistance transporter (Plasmodium falciparum), Q9N623 [K76T].
T1 sequence (whole entry): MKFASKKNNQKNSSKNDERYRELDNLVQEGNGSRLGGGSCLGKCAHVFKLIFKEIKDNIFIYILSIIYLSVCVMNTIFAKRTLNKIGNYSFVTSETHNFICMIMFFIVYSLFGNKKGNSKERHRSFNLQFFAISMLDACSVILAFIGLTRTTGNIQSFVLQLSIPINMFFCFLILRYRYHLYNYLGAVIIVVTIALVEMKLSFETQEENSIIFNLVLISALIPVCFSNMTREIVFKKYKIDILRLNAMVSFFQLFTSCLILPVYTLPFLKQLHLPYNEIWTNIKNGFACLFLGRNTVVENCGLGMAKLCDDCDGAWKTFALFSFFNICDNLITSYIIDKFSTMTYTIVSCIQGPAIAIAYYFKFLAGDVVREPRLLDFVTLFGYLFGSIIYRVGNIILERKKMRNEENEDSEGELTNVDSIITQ
The data set is described as follows: Inhibition of CRT K76T mutant in chloroquine/artemisinin-resistant Plasmodium falciparum ARS233 assessed as reversal of chloroquine resistance by measuring reduction in chloroquine IC50 at 500 nM relative to chloroquine alone.

For data set [4], the system named is Plasmodium falciparum. The data set is described as follows: Intrinsic antimalarial activity against chloroquine/artemisinin-resistant Plasmodium falciparum NHP4773 harboring CRT K76T mutant assessed as reduction in parasite viability at 500 nM. Type of data set: functional, organism-based.
Data set [5] relates to Plasmodium falciparum. Briefly: Intrinsic antimalarial activity against chloroquine/artemisinin-resistant Plasmodium falciparum ARS272 harboring CRT K76T mutant assessed as reduction in parasite viability at 500 nM. The class given is functional, organism-based.
Data set [6] has as its system T1, Chloroquine resistance transporter (Plasmodium falciparum), Q9N623 [K76T]. The data set is described as follows: Inhibition of CRT K76T mutant in chloroquine/artemisinin-resistant Plasmodium falciparum NHP4773 assessed as reversal of chloroquine resistance by measuring reduction in chloroquine IC50 at 500 nM relative to chloroquine alone.
Data set [7] concerns Plasmodium falciparum. The data set is described as follows: Intrinsic antimalarial activity against chloroquine-resistant Plasmodium falciparum K1 isolate MRA-159 harboring CRT CVIET haplotype mutant assessed as reduction in parasite viability at 500 nM. Type of data set: functional, organism-based.
Data set [8] deals with Plasmodium falciparum 7G8. Briefly: (§1) Inhibition of CRT SVMNT haplotype mutant in intermediate chloroquine-resistant Plasmodium falciparum 7G8 isolate MRA-154 assessed as reversal of chloroquine resistance by measuring reduction in chloroquine IC50 relative to chloroquine alone. The method in brief: (§2)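 Chloroquine IC50 was determined in the presence of a fixed 500 nM chemoreversal agent, against chloroquine alone. The RMI is the ratio of chloroquine IC50 with agent to chloroquine IC50 alone. Mean of n = 3; two-tailed t test versus chloroquine without agent.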

Data set [9] is described as follows: as §1. The method, boiled down:
as §2

The nature of data set [10]: Permeability of compound incubated for 16 hrs at pH 7.4 by PAMPA. The class given is ADME. The note with it: read-out: Peff. For orientation: The PAMPA barrier holds no transporters, so it reflects passive diffusion.
Data set [11] deals with Plasmodium falciparum K1. Briefly: Inhibition of CRT CVIET haplotype mutant in Plasmodium falciparum K1 isolate MRA-159 infected in erythrocytes assessed as chloroquine-coumarin probe accumulation at 10 uM after 10 hrs by Hoechst 33342 staining based flow cytometry (reference value: 35.57 +/- 3.84%). The arrangement: scale not given: the % may be the effect or the level left. The class given is cell-based. The method, boiled down:
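Infected erythrocyte cultures at 2.5% hematocrit and 7–12% parasitemia, synchronized to late-ring/early-trophozoite stage, were incubated with chloroquine-coumarin probe plus test agent for 10 h at 37 C. Cells were then washed, resuspended in PBS and read by flow cytometry (405 nm excitation, 450/50 filter). Hoechst-stained duplicate wells set parasitemia. Uptake = % infected erythrocytes fluorescent. Controls: PBS (negative), desipramine and parent compound (positive). ≥3 independent experiments; mean ± SEM.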
On the technique in general: Flow cytometry measures light scatter and fluorescence of single cells or particles in a stream.

The subject of data set [12] is Plasmodium falciparum 7G8. Briefly: Inhibition of CRT SVMNT haplotype mutant in intermediate chloroquine-resistant Plasmodium falciparum 7G8 isolate MRA-154 t assessed as reversal of chloroquine resistance by measuring reduction in chloroquine IC50 at 500 nM relative to chloroquine alone.
Data set [13] in a line: Inhibition of CRT CVIET haplotype mutant in chloroquine-resistant Plasmodium falciparum K1 isolate MRA-159 assessed as reversal of chloroquine resistance by measuring reduction in chloroquine IC50 relative to chloroquine alone. The method in brief: as §2
For data set [14], the system named is Plasmodium falciparum. Briefly: Potentiation of chloroquine-induced antimalarial activity against chloroquine-sensitive Plasmodium falciparum 3D7 isolate MRA-102 assessed as concentration required for 50% reduction in chloroquine IC50 at 500 nM relative to chloroquine alone. The class given is functional, organism-based.
The subject of data set [15] is T1, Chloroquine resistance transporter (Plasmodium falciparum), Q9N623 [K76T]. The data set is described as follows: Inhibition of CRT K76T mutant in chloroquine/artemisinin-resistant Plasmodium falciparum ARS272 assessed as reversal of chloroquine resistance by measuring reduction in chloroquine IC50 at 500 nM relative to chloroquine alone.
Data set [16] in a line: Therapeutic index, ratio of IC50 for human AC10 cells to EC50 for chloroquine-resistant Plasmodium falciparum K1 isolate MRA-159 CRT CVIET haplotype mutant. The class given is toxicity. Particulars: read-out: Ratio IC50/EC50. The method in brief: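 Host-cell IC50 was measured by ATP-luminescence viability assay in TAMH hepatocytes (mean of n = 4 independent determinations) or AC10 cardiomyocytes. Each IC50 was divided by the K1 EC50, the concentration of chemoreversal agent that halves the chloroquine concentration needed for 50% parasite inhibition.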

Data set [17] concerns TAMH. Briefly: Cytotoxicity against TAMH assessed as reduction in cell viability by CellTiter-Glo assay. Particulars: Mus musculus. The class given is cell-based. The method, boiled down: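 For TAMH (hepatocyte line) and AC10 (cardiomyocyte line), viability was read by ATP luminescence (CellTiter-Glo), and the value reported is IC50.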
In general terms: Cellular ATP, detected with luciferase, serves as a proxy for viable cell number.

Data set [18] concerns Plasmodium falciparum. The data set is described as follows: Potentiation of chloroquine-induced antimalarial activity against chloroquine-sensitive Plasmodium falciparum HB3 isolate MRA-155 assessed as reduction in chloroquine IC50 at 500 nM relative to chloroquine alone. Type of data set: functional.
The test system of data set [19] is Plasmodium falciparum. The data set is described as follows: Intrinsic antimalarial activity against intermediate chloroquine-resistant Plasmodium falciparum 7G8 isolate MRA-154 harboring CRT SVMNT haplotype mutant assessed as reduction in parasite viability at 500 nM. The class given is functional, organism-based.
Data set [20] deals with Plasmodium falciparum. The data set is described as follows: Intrinsic antimalarial activity against chloroquine-resistant Plasmodium falciparum Dd2 isolate MRA-156 harboring CRT K76T mutant assessed as reduction in parasite viability at 500 nM. The class given is functional, organism-based.
For data set [21], the system named is Plasmodium falciparum K1. The data set is described as follows: Inhibition of CRT CVIET haplotype mutant in chloroquine-resistant Plasmodium falciparum K1 isolate MRA-159 assessed as reversal of chloroquine resistance by measuring reduction in chloroquine IC50 at 500 nM relative to chloroquine alone.

Structures are written as SMILES. The source made the active and inactive calls. The rule behind the calls is not given here. Where only a bound is given, the exact number is not on record here.

What is called EC50 is the concentration giving half of the maximal effect. The term IC50 denotes the concentration that gives 50% inhibition. For the compound `c1ccc(CN[C@@H]2C3CCN(CC3)[C@@H]2Cc2ccccc2)cc1` (relative stereo), in data set [1], the Ratio EC50 came to 2. Also, the Ratio IC50 in data set [2] stood at 3.9; in data set [3] it was 0.43; in data set [6], 0.45; in [12], 0.8; in [15] it was 0.43; in data set [18], 1.12. Also, the Ratio IC50 in data set [21] turned out to be 0.39. For the same compound, the result in data set [4], in data set [5], in data set [7], in [14], in data set [19] and in [20] was inactive. Further, the inhibition result in data set [8] is “Dose-dependent effect”. Besides, the EC50 in [9] was determined as 380 nM; in [13], 170 nM. The Papp at 16 h in [10] came to 14.5 ×10⁻⁶ cm/s. Moreover, the Activity in [11] came to 83.4%. The selectivity ratio in data set [16] is 420. Moreover, the IC50 in data set [17] is greater than 100000 nM.
